Experimental data as given in ChEMBL document CHEMBL5252539, “In vitro biological evaluation of new antimycobacterial salicylanilide-tuftsin conjugates” (Eur J Med Chem, 2017).
Values after ≈ are worked out from the molar mass of the structure shown. Active and inactive are the calls of the source. No cut-off for these calls is given here. *1 amine or outer side, *2 acyl side, *3 side chain or, on linkers, in order; H or OH if unused. Where a SMILES comes first, the peptide text is derived from it. [ ]: non-standard residue; d: D form. The star is where a group is joined. X2 = C/C(=N\OCC(=O)*)c1ccc(NC(=O)c2cc(Br)ccc2O)cc1; X1 = C/C(=N\OCC(=O)[*:2])c1ccc(N[*:1])cc1; Benzoyl(5-Br-2-OH) = O=C(c1cc(Br)ccc1O)*; X3 = O=C(c1cc(Cl)ccc1O)*

Assays:
[1] = system: Mycobacterium tuberculosis; experiment: Antimycobacterial activity against Mycobacterium tuberculosis H37Rv ATCC 27294 assessed as reduction in bacterial growth after 28 days by serial dilution method; format: functional; settings: H37Rv ATCC 27294, 672 h, time 28 day
Outline: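 Broth MIC in Sula semisynthetic medium, pH 6.5; 4-week incubation, with 21-day values […] where indicated. Drug-free inoculated bacteria served as growth control. MIC also expressed as drug content (µg/mL) = MIC (µM) × average SAL molar mass × number of SAL per conjugate / 1000.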

[2] = system: Mycobacteroides abscessus; experiment: Antimycobacterial activity against Mycobacterium abscessus ATCC 19977 assessed as reduction in bacterial growth after 7 days by serial dilution method; format: functional; settings: ATCC 19977, 168 h, time 7 day
Outline: (§1)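 MIC determined in Sula semisynthetic medium, pH 6.5, 1 week incubation. Growth inhibition confirmed by plating on Löwenstein-Jensen solid medium and counting CFU. Bacteria inoculated without drug served as growth control.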

HepG2 = experiment: Cytostatic activity against human HepG2 cells assessed as reduction in cell viability incubated for 24 hrs by MTT assay; format: functional, cell-based; settings: HepG2, 24 h
Outline: (§2)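 MTT viability assay after 24 h exposure of MonoMac6 human monocytic cells or HepG2 human hepatocellular carcinoma cells. Top concentration 200 μM. IC50 taken from dose-response curves as the concentration reducing viability to 50% of maximal.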

[3] = Selectivity index, ratio of IC50 for cytostatic activity against human HepG2 cells to MIC for antimycobacterial activity against Mycobacterium tuberculosis H37Rv ATCC 27294; format: toxicity, cell-based; settings: read-out: Selectivity Index
Outline: (§3)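 MTT assay on MonoMac6 or HepG2 cells after 24 h exposure, top concentration 200 µM. SI = IC50 (µM)/MIC (µM) against H37Rv from the 4-week Sula medium assay.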

[4] = Selectivity index, ratio of IC50 for cytostatic activity against human MONO-MAC-6 cells to MIC for antimycobacterial activity against Mycobacterium tuberculosis H37Rv ATCC 27294; format: toxicity, cell-based; settings: read-out: Selectivity Index; outline: as §3
[5] = system: Mycobacterium tuberculosis; experiment: […] antimycobacterial activity against Mycobacterium tuberculosis H37Rv ATCC 27294 infected in human MONO-MAC-6 cells assessed as reduction in colony forming unit at 250 uM for 6 days by colony counting based analysis; format: functional, organism-based; settings: time 6.0 day
Outline: (§4)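 MonoMac6 monolayers infected with H37Rv, then treated with compound at 125 or 250 µM for 3 days. Treatment repeated with fresh compound solution for another 3 days. Intracellular bacteria quantified as CFU against untreated infected cells.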

[6] = system: Mycobacteroides abscessus; experiment: Antimycobacterial activity against Mycobacterium abscessus ATCC 19977 assessed as reduction in colony forming unit after 7 days by serial dilution method; format: functional, organism-based; settings: time 7.0 day; outline: as §1
[7] = system: Mycobacterium tuberculosis; experiment: […] antimycobacterial activity against Mycobacterium tuberculosis H37Rv ATCC 27294 infected in human MONO-MAC-6 cells assessed as reduction in colony forming unit at 125 uM for 6 days by colony counting based analysis; format: functional, organism-based; settings: time 6.0 day; outline: as §4
MONO-MAC-6 = experiment: Cytostatic activity against human MONO-MAC-6 cells assessed as reduction in cell viability incubated for 24 hrs by MTT assay; format: functional, cell-based; settings: MONO-MAC-6, 24 h; outline: as §2
[8] = system: Mycobacterium tuberculosis; experiment: Antimycobacterial activity against Mycobacterium tuberculosis H37Rv ATCC 27294 assessed as reduction in colony forming unit after 28 days by serial dilution method; format: functional, organism-based; settings: time 28.0 day
Outline: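 After the 4-week MIC incubation in Sula semisynthetic medium (pH 6.5), growth inhibition confirmed by plating on Löwenstein-Jensen solid medium and counting colony forming units.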

SMILES | MIC [1] [µM] | MIC [2] [µM] | IC50 (HepG2) [µM] | selectivity ratio [3] | selectivity ratio [4] | Activity [5] | Activity [6] | Activity [7] | IC50 (MONO-MAC-6) [µM] | Activity [8]
C/C(=N\OCC(=O)NCC(=O)N[C@@H](Cc1ccccc1)C(=O)N[C@@H](CC(C)C)C(=O)NCC(=O)N[C@H](C(=O)N[C@@H](CCCCN)C(=O)N1CCC[C@H]1C(=O)N1CCC[C@H]1C(=O)N[C@@H](CCCNC(=N)N)C(=O)O)[C@@H](C)O)c1ccc(NC(=O)c2cc(Br)ccc2O)cc1 [listing 1 of 2 here] | 29.4 (≈ 40 µg/mL) | 147 (≈ 200 µg/mL) | – | – | – | – | – | – | – | –
C/C(=N\OCC(=O)NCCCC[C@H](NC(=O)[C@@H]1CCCN1C(=O)[C@H](CCCCN)NC(=O)[C@@H](NC(=O)CNC(=O)[C@H](CCCCNC(=O)CO/N=C(\C)c1ccc(NC(=O)c2cc(Br)ccc2O)cc1)NC(=O)[C@@H]1CCCN1C(=O)[C@H](CCCCN)NC(=O)[C@@H](NC(=O)[C@H](CCCNC(=N)N)NC(=O)[C@@H]1CCCN1C(=O)[C@H](CCCCN)NC(=O)[C@@H](N)[C@@H](C)O)[C@@H](C)O)[C@@H](C)O)C(=O)NCC(=O)O)c1ccc(NC(=O)c2cc(Br)ccc2O)cc1 (H-TKPRTKPK(X2)GTKPK(X2)G-OH) | 34.8 (≈ 80.1 µg/mL) | 86.9 (≈ 200 µg/mL) | 95.2 | 2.7 | 2.9 | Active | Active | Active | 101 | Active
C/C(=N\OCC(=O)NCC(=O)N[C@@H](Cc1ccccc1)C(=O)N[C@@H](CC(C)C)C(=O)NCC(=O)N[C@H](C(=O)N[C@@H](CCCCN)C(=O)N1CCC[C@H]1C(=O)N[C@@H](CCCCN)C(=O)NCC(=O)N[C@H](C(=O)N[C@@H](CCCCN)C(=O)N1CCC[C@H]1C(=O)N[C@@H](CCCCN)C(=O)NCC(=O)N[C@H](C(=O)N[C@@H](CCCCN)C(=O)N1CCC[C@H]1C(=O)N[C@@H](CCCCN)C(=O)NCC(=O)N[C@H](C(=O)N[C@@H](CCCCN)C(=O)N1CCC[C@H]1C(=O)N[C@@H](CCCCN)C(=O)NCC(N)=O)[C@@H](C)O)[C@@H](C)O)[C@@H](C)O)[C@@H](C)O)c1ccc(NC(=O)c2cc(Br)ccc2O)cc1 | 142 (≈ 400 µg/mL) | 70.7 (≈ 200 µg/mL) | – | – | – | – | – | – | – | –
CC(=O)c1ccc(NC(=O)c2cc(Cl)ccc2O)cc1 | 8.6 (≈ 2.49 µg/mL) | 34.5 (≈ 10 µg/mL) | 7.9 | 0.9 | 1.9 | – | Active | – | 16.1 | Active
C/C(=N\OCC(=O)NCC(=O)N[C@@H](Cc1ccccc1)C(=O)N[C@@H](CC(C)C)C(=O)NCC(=O)N[C@H](C(=O)N[C@@H](CCCCN)C(=O)N1CCC[C@H]1C(=O)N[C@@H](CCCNC(=N)N)C(=O)O)[C@@H](C)O)c1ccc(NC(=O)c2cc(Br)ccc2O)cc1 [listing 1 of 2 here] | 31.6 (≈ 40 µg/mL) | 158 (≈ 200 µg/mL) | – | – | – | – | – | – | – | –
CCCCCCCCCCCCCCCC(=O)O [PALMITIC ACID] | – | – | – | – | – | – | – | – | 178 | –
C/C(=N\OCC(=O)NCC(=O)N[C@@H](Cc1ccccc1)C(=O)N[C@@H](CC(C)C)C(=O)NCC(=O)N[C@H](C(=O)N[C@@H](CCCCN)C(=O)N1CCC[C@@H]1C(=O)N1CCC[C@H]1C(=O)N[C@H](CCCNC(=N)N)C(=O)O)[C@@H](C)O)c1ccc(NC(=O)c2cc(Br)ccc2O)cc1 | – | – | – | – | – | Active | Active | inactive | – | Active
CCCCCCCCCC(=O)O [DECANOIC ACID] | – | – | – | – | – | – | – | – | > 200 | –
O=C(Nc1ccc(Cl)c(Cl)c1)c1cc(Br)ccc1O | 1.4 (≈ 0.505 µg/mL) | 7 (≈ 2.53 µg/mL) | 4.1 | 2.9 | 1 | – | – | – | 1.4 | –
C/C(=N\OCC(=O)N[C@H](C(=O)N[C@@H](CCCCN)C(=O)N1CCC[C@H]1C(=O)N[C@@H](CCCCN)C(=O)NCC(=O)N[C@H](C(=O)N[C@@H](CCCCN)C(=O)N1CCC[C@H]1C(=O)N[C@@H](CCCCN)C(=O)NCC(=O)N[C@H](C(=O)N[C@@H](CCCCN)C(=O)N1CCC[C@H]1C(=O)N[C@@H](CCCCN)C(=O)NCC(=O)N[C@H](C(=O)N[C@@H](CCCCN)C(=O)N1CCC[C@H]1C(=O)N[C@@H](CCCCN)C(=O)NCC(N)=O)[C@@H](C)O)[C@@H](C)O)[C@@H](C)O)[C@@H](C)O)c1ccc(NC(=O)c2cc(Cl)ccc2O)cc1 (X3-[X1]TKPKGTKPKGTKPKGTKPKG-NH2) | 83 (≈ 200 µg/mL) | 41.5 (≈ 99.9 µg/mL) | > 200 | > 2.4 | > 2.4 | Active | Active | Active | > 200 | Active
C/C(=N\OCC(=O)NCC(=O)N[C@@H](Cc1ccccc1)C(=O)N[C@@H](CC(C)C)C(=O)NCC(=O)N[C@H](C(=O)N[C@@H](CCCCN)C(=O)N1CCC[C@@H]1C(=O)N[C@H](CCCNC(=N)N)C(=O)O)[C@@H](C)O)c1ccc(NC(=O)c2cc(Br)ccc2O)cc1 | – | – | – | – | – | Active | Active | Active | – | Active
O=Cc1ccc(O)c(C(=O)Nc2ccc(C(F)(F)F)cc2)c1 | 25.9 (≈ 8.01 µg/mL) | 129 (≈ 40 µg/mL) | 17.6 | 0.7 | 0.8 | – | Active | – | 21.5 | Active
NNC(=O)c1ccncc1 [ISONIAZID] | 1.17 (≈ 0.16 µg/mL) | 292 (≈ 40 µg/mL) | – | – | – | – | Active | – | – | Active
O=C(Nc1ccc(C(F)(F)F)cc1)c1cc(Cl)ccc1O | 1.6 (≈ 0.505 µg/mL) | 3.2 (≈ 1.01 µg/mL) | 5.8 | – | – | – | – | – | 2.2 | –
O=C(Nc1ccc(Cl)c(Cl)c1)c1cc(Cl)ccc1O | 1.6 (≈ 0.507 µg/mL) | 3.2 (≈ 1.01 µg/mL) | 2.4 | 1.5 | 2.4 | – | – | – | 3.8 | –
C/C(=N\OCC(=O)N[C@H](C(=O)N[C@@H](CCCCN)C(=O)N1CCC[C@H]1C(=O)N1CCC[C@H]1C(=O)N[C@@H](CCCNC(=N)N)C(=O)O)[C@@H](C)O)c1ccc(NC(=O)c2cc(Br)ccc2O)cc1 | 20.3 (≈ 20 µg/mL) | 203 (≈ 200 µg/mL) | – | – | – | – | – | – | – | –
C/C(=N\OCC(=O)NCC(=O)N[C@@H](Cc1ccccc1)C(=O)N[C@@H](CC(C)C)C(=O)NCC(=O)N[C@H](C(=O)N[C@@H](CCCCN)C(=O)N1CCC[C@H]1C(=O)N[C@@H](CCCNC(=N)N)C(=O)O)[C@@H](C)O)c1ccc(NC(=O)c2cc(Br)ccc2O)cc1 [listing 2 of 2 here] | – | – | 113 | 3.6 | > 6.3 | – | – | – | > 200 | –
C/C(=N\OCC(=O)NCC(=O)N[C@@H](Cc1ccccc1)C(=O)N[C@@H](CC(C)C)C(=O)NCC(=O)N[C@H](C(=O)N[C@@H](CCCCN)C(=O)N1CCC[C@H]1C(=O)N1CCC[C@H]1C(=O)N[C@@H](CCCNC(=N)N)C(=O)O)[C@@H](C)O)c1ccc(NC(=O)c2cc(Br)ccc2O)cc1 [listing 2 of 2 here] | – | – | 156 | 5.3 | > 6.8 | – | – | – | > 200 | –
C/C(=N\OCC(=O)NCC(=O)N[C@@H](Cc1ccccc1)C(=O)N[C@@H](CC(C)C)C(=O)NCC(=O)N[C@H](C(=O)N[C@@H](CCCCN)C(=O)N1CCC[C@H]1C(=O)N[C@@H](CCCCN)C(=O)NCC(=O)O)[C@@H](C)O)c1ccc(NC(=O)c2cc(Br)ccc2O)cc1 ({Benzoyl(5-Br-2-OH)}-[X1]GFLGTKPKG-OH) | 46.4 (≈ 60 µg/mL) | 155 (≈ 200 µg/mL) | 58 | 1.3 | > 4.3 | Active | Active | inactive | > 200 | Active
C/C(=N\OCC(=O)N[C@H](C(=O)N[C@@H](CCCCN)C(=O)N1CCC[C@H]1C(=O)N1CCC[C@@H]1C(=O)N[C@H](CCCNC(=N)N)C(=O)O)[C@@H](C)O)c1ccc(NC(=O)c2cc(Br)ccc2O)cc1 | – | – | – | – | – | Active | Active | Active | – | Active
O=C(Nc1ccc(C(F)(F)F)cc1)c1cc(Br)ccc1O | 1.4 (≈ 0.504 µg/mL) | 13.9 (≈ 5.01 µg/mL) | 5.5 | 3.9 | 1.4 | – | – | – | 2 | –
